Square brackets hold non-standard residues; d marks the D form. Peptide text beside a SMILES is read from it. NMeF = CN[C@@H](Cc1ccccc1)C(=O)O
Key:
[1] = molecular target: Delta-type opioid receptor (Mus musculus) (UniProt P32300); conditions: Vas deferens; filed as agonist
[2] = molecular target: Mu-type opioid receptor (Cavia porcellus) (UniProt P97266); conditions: Ileum, filed as agonist
Mu-type opioid receptor = Mu-type opioid receptor (Cavia porcellus, UniProt P97266); assay: Inhibitory concentration for inhibition of Opioid receptor mu 1 induced contractions in guinea pig ileum (GPI) smooth muscle assays; type: functional, tissue-based
Mu-type opioid receptor, sequence (P97266 whole entry): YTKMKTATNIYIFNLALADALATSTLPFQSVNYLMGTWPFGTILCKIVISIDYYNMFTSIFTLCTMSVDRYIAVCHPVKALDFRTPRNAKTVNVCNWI
Procedure, shortened: (§1)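 Electrically stimulated MVD (male ICR mice, 25-40 g) and GPI longitudinal muscle myenteric plexus strips (male Hartley guinea pigs, 250-500 g). Baths held 37 °C oxygenated Krebs bicarbonate (Mg-free for MVD), tension 1 g GPI / 0.5 g MVD. Stimulation 0.1 Hz, 0.4 ms pulses (2 ms MVD), supramaximal voltage. IC50 from two to four tissues by nonlinear least squares.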

[3] = molecular target: Delta-type opioid receptor (Mus musculus, UniProt P32300); assay: Inhibitory concentration required for 50 percent inhibition of opioid receptor delta 1 induced contractions in mouse vas deferens (MVD) smooth muscle contraction assays; type: functional
Delta-type opioid receptor, sequence (P32300 whole entry): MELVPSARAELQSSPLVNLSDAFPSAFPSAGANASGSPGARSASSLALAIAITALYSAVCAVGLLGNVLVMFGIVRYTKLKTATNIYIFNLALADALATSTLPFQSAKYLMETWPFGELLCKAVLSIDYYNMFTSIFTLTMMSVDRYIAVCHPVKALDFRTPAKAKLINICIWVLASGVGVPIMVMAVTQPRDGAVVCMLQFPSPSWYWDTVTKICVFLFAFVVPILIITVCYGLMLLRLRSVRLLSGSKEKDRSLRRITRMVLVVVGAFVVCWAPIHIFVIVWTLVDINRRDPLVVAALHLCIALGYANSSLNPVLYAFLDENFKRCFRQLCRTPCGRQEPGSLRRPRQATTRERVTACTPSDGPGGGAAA
Procedure, shortened: as §1, with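 “voltage. […]” for “voltage.”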

Delta-type opioid receptor (Mus musculus), sequence (P32300 whole entry): as above
Mu-type opioid receptor (Cavia porcellus), sequence (P97266 whole entry): as the sequence (P97266 whole entry) above

Question: For `CN(C(=O)[C@@H]1CCCN1C(=O)[C@@H](N)Cc1ccc(O)cc1)[C@@H](Cc1ccccc1)C(=O)N1CCC[C@@H]1C(N)=O` (H-YP[NMeF][dP]-NH2), which Ke [1] is on record?
Answer: Agonist

Question: And the Ke [2]?
Answer: Agonist

Question: What about the IC50 (Mu-type opioid receptor) of the same compound?
Answer: 59.4 nM

Question: What about the IC50 [3] of the same compound?
Answer: 243 nM
